Holding throughout (assay type): functional
What all share (details): read-out: GI

Experiment [1] has as its system Botryosphaeria berengeriana. Briefly: Fungicidal activity against Botryosphaeria berengeriana assessed as mycelium growth inhibition at 50 ug/mL by mycelium growth rate method. The method in brief:
(§1)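 In vitro mycelium growth rate method, with fenpiclonil as control. Compounds were tested at 50, 20 and 10 μg mL-1. Mycelial diameters were measured once the mycelia had grown completely. Inhibition (%) = (D1 − D2)/D1 × 100, where D1 is the mean mycelial diameter in the blank and D2 is the mean diameter with compound.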

Experiment [2] concerns Botryosphaeria berengeriana. Briefly: Fungicidal activity against Botryosphaeria berengeriana assessed as mycelium growth inhibition at 10 ug/mL by mycelium growth rate method. In short, it runs like this: as §1
For experiment [3], the system named is Fusarium oxysporum. Briefly: Fungicidal activity against Fusarium oxysporum assessed as mycelium growth inhibition at 10 ug/mL by mycelium growth rate method. In short, it runs like this:
as §1

For experiment [4], the system named is Alternaria solani. In words: Fungicidal activity against Alternaria solani assessed as mycelium growth inhibition at 10 ug/mL by mycelium growth rate method. In short, it runs like this:
as §1

Experiment [5] deals with Fusarium oxysporum. In words: Fungicidal activity against Fusarium oxysporum assessed as mycelium growth inhibition at 50 ug/mL by mycelium growth rate method. In short, it runs like this:
as §1

Experiment [6] has as its system Botryosphaeria berengeriana. In words: Fungicidal activity against Botryosphaeria berengeriana assessed as mycelium growth inhibition at 20 ug/mL by mycelium growth rate method. In short, it runs like this: as §1
Experiment [7] concerns Fusarium graminearum. Briefly: Fungicidal activity against Fusarium graminearum assessed as mycelium growth inhibition at 10 ug/mL by mycelium growth rate method. The method in brief: as §1
Experiment [8] deals with Mycosphaerella arachidis. In words: Fungicidal activity against Mycosphaerella arachidis assessed as mycelium growth inhibition at 10 ug/mL by mycelium growth rate method. The method in brief: as §1
Experiment [9] has as its system Fusarium graminearum. In words: Fungicidal activity against Fusarium graminearum assessed as mycelium growth inhibition at 20 ug/mL by mycelium growth rate method. In short, it runs like this: as §1
Experiment [10] concerns Fusarium graminearum. Briefly: Fungicidal activity against Fusarium graminearum assessed as mycelium growth inhibition at 50 ug/mL by mycelium growth rate method. The method in brief: as §1
Experiment [11] deals with Mycosphaerella arachidis. In words: Fungicidal activity against Mycosphaerella arachidis assessed as mycelium growth inhibition at 20 ug/mL by mycelium growth rate method. The method in brief:
as §1

In experiment [12] the test system is Alternaria solani. In words: Fungicidal activity against Alternaria solani assessed as mycelium growth inhibition at 50 ug/mL by mycelium growth rate method. In short, it runs like this: as §1
The test system of experiment [13] is Alternaria solani. Briefly: Fungicidal activity against Alternaria solani assessed as mycelium growth inhibition at 20 ug/mL by mycelium growth rate method. The method in brief: as §1
Experiment [14] has as its system Mycosphaerella arachidis. Briefly: Fungicidal activity against Mycosphaerella arachidis assessed as mycelium growth inhibition at 50 ug/mL by mycelium growth rate method. In short, it runs like this:
as §1

Experiment [15] concerns Fusarium oxysporum. Briefly: Fungicidal activity against Fusarium oxysporum assessed as mycelium growth inhibition at 20 ug/mL by mycelium growth rate method. In short, it runs like this:
as §1

On to `O=[N+]([O-])c1cc(-c2ccc(Cl)cc2[N+](=O)[O-])cs1`, for which the inhibition of growth at 50 µg/mL turned out to be 2% in [1]; 17% with Fusarium oxysporum [5]; 4% with Fusarium graminearum [10]; 19% in the experiment on Alternaria solani [12]; 2% in the experiment with Mycosphaerella arachidis [14]. Further, the inhibition of growth at 10 µg/mL (in experiment [2]; with Fusarium oxysporum [3]; with Alternaria solani [4]; in the experiment on Fusarium graminearum [7]; with Mycosphaerella arachidis [8]) was 0% in each case. The inhibition of growth at 20 µg/mL (in experiment [6]; with Fusarium graminearum [9]; in the experiment with Mycosphaerella arachidis [11]; in the experiment on Alternaria solani [13]; in the experiment on Fusarium oxysporum [15]) was 0% each time.
For `O=[N+]([O-])c1cc(-c2c(Cl)cc(Cl)cc2[N+](=O)[O-])cs1`, the inhibition of growth at 50 µg/mL in [1] worked out at 25%; in the experiment with Fusarium oxysporum [5], 39%; in the experiment with Fusarium graminearum [10], 24%; in the experiment with Alternaria solani [12], 41%; in the experiment on Mycosphaerella arachidis [14], 27%. In addition, the inhibition of growth at 10 µg/mL came to 10% in [2]; 21% in the experiment with Fusarium oxysporum [3]; 25% with Alternaria solani [4]; 8% in the experiment on Fusarium graminearum [7]; 5% with Mycosphaerella arachidis [8]. The inhibition of growth at 20 µg/mL in [6] stood at 17%; in the experiment on Fusarium graminearum [9], 16%; with Mycosphaerella arachidis [11], 16%; in the experiment on Alternaria solani [13], 32%; in the experiment with Fusarium oxysporum [15], 32%.
Turning to `O=[N+]([O-])c1cc(-c2cc(Cl)c(F)cc2[N+](=O)[O-])cs1`, the inhibition of growth at 50 µg/mL in [1] stood at 14%; in the experiment with Fusarium oxysporum [5], 10%; with Fusarium graminearum [10], 0%; with Alternaria solani [12] it was 25%; with Mycosphaerella arachidis [14] it was 16%. Moreover, the inhibition of growth at 10 µg/mL (in experiment [2]; in the experiment with Fusarium oxysporum [3]; in the experiment with Alternaria solani [4]; in the experiment on Fusarium graminearum [7]; in the experiment with Mycosphaerella arachidis [8]) was 0% in each case. In addition, the inhibition of growth at 20 µg/mL in experiment [6] turned out to be 2%; in the experiment with Fusarium graminearum [9] it was 0%; with Mycosphaerella arachidis [11] it was 11%; in the experiment with Alternaria solani [13], 16%; with Fusarium oxysporum [15], 7%.
Regarding `O=[N+]([O-])c1cc(-c2c(Cl)cc(Cl)c(Cl)c2[N+](=O)[O-])cs1`, the inhibition of growth at 50 µg/mL came out at 24% in [1]; 4% in the experiment on Fusarium oxysporum [5]; 0% in the experiment with Fusarium graminearum [10]; 34% in the experiment on Alternaria solani [12]; 35% in the experiment on Mycosphaerella arachidis [14]. The inhibition of growth at 10 µg/mL in experiment [2] was found to be 0%; in the experiment with Fusarium oxysporum [3], 0%; in the experiment with Alternaria solani [4], 17%; in the experiment with Fusarium graminearum [7], 0%; in the experiment on Mycosphaerella arachidis [8], 5%. The inhibition of growth at 20 µg/mL in experiment [6] came out at 10%; with Fusarium graminearum [9] it was 0%; in the experiment on Mycosphaerella arachidis [11], 20%; in the experiment with Alternaria solani [13], 26%; in the experiment on Fusarium oxysporum [15], 0%.
For the molecule `O=[N+]([O-])c1ccccc1-c1ccsc1[N+](=O)[O-]`, the inhibition of growth at 50 µg/mL is 30% in [1]; 22% in the experiment with Fusarium oxysporum [5]; 23% in the experiment with Fusarium graminearum [10]; 25% in the experiment with Alternaria solani [12]; 25% in the experiment on Mycosphaerella arachidis [14]. In addition, the inhibition of growth at 10 µg/mL was determined as 0% in experiment [2]; 0% with Fusarium oxysporum [3]; 9% in the experiment on Alternaria solani [4]; 6% with Fusarium graminearum [7]; 8% in the experiment on Mycosphaerella arachidis [8]. In addition, the inhibition of growth at 20 µg/mL in [6] turned out to be 25%; in the experiment on Fusarium graminearum [9], 14%; in the experiment on Mycosphaerella arachidis [11], 16%; in the experiment with Alternaria solani [13], 16%; in the experiment with Fusarium oxysporum [15], 13%.
Consider `O=[N+]([O-])c1cc(F)ccc1-c1ccsc1[N+](=O)[O-]`, for which the inhibition of growth at 50 µg/mL in [1] was determined as 14%; with Fusarium oxysporum [5], 17%; in the experiment with Fusarium graminearum [10] it was 0%; in the experiment with Alternaria solani [12], 48%; in the experiment on Mycosphaerella arachidis [14] it was 16%. The inhibition of growth at 10 µg/mL in experiment [2] came to 0%; in the experiment with Fusarium oxysporum [3] it was 0%; in the experiment on Alternaria solani [4], 9%; with Fusarium graminearum [7], 0%; in the experiment with Mycosphaerella arachidis [8] it was 0%. In addition, the inhibition of growth at 20 µg/mL in experiment [6] stood at 4%; in the experiment on Fusarium graminearum [9], 0%; in the experiment with Mycosphaerella arachidis [11], 0%; with Alternaria solani [13] it was 25%; in the experiment on Fusarium oxysporum [15], 7%.
In the case of `O=[N+]([O-])c1ccc(F)cc1-c1ccsc1[N+](=O)[O-]`, the inhibition of growth at 50 µg/mL in [1] came out at 10%; in the experiment with Fusarium oxysporum [5], 21%; in the experiment on Fusarium graminearum [10], 0%; in the experiment with Alternaria solani [12], 29%; in the experiment with Mycosphaerella arachidis [14] it was 11%. The inhibition of growth at 10 µg/mL (in [2]; with Fusarium oxysporum [3]; in the experiment on Alternaria solani [4]; with Fusarium graminearum [7]; with Mycosphaerella arachidis [8]) was 0% each time. Also, the inhibition of growth at 20 µg/mL in experiment [6] was found to be 0%; in the experiment on Fusarium graminearum [9], 0%; in the experiment on Mycosphaerella arachidis [11], 0%; in the experiment on Alternaria solani [13], 16%; with Fusarium oxysporum [15] it was 0%.
`O=[N+]([O-])c1cc(Cl)ccc1-c1ccsc1[N+](=O)[O-]`: the inhibition of growth at 50 µg/mL in experiment [1] was determined as 25%; with Fusarium oxysporum [5] it was 17%; with Fusarium graminearum [10] it was 0%; with Alternaria solani [12], 9%; in the experiment with Mycosphaerella arachidis [14], 0%. Further, the inhibition of growth at 10 µg/mL (in [2]; in the experiment on Fusarium oxysporum [3]; in the experiment with Alternaria solani [4]; in the experiment with Fusarium graminearum [7]; with Mycosphaerella arachidis [8]) was 0% each time. Moreover, the inhibition of growth at 20 µg/mL was determined as 10% in experiment [6]; 0% with Fusarium graminearum [9]; 0% in the experiment on Mycosphaerella arachidis [11]; 0% in the experiment on Alternaria solani [13]; 0% with Fusarium oxysporum [15].
`O=[N+]([O-])c1cc(Cl)cc(Cl)c1-c1ccsc1[N+](=O)[O-]`: the inhibition of growth at 50 µg/mL in [1] turned out to be 27%; in the experiment with Fusarium oxysporum [5] it was 28%; in the experiment with Fusarium graminearum [10] it was 0%; with Alternaria solani [12], 38%; in the experiment on Mycosphaerella arachidis [14], 27%. Besides, the inhibition of growth at 10 µg/mL was 2% in experiment [2]; 10% in the experiment on Fusarium oxysporum [3]; 16% with Alternaria solani [4]; 0% with Fusarium graminearum [7]; 0% in the experiment with Mycosphaerella arachidis [8]. The inhibition of growth at 20 µg/mL in experiment [6] came out at 17%; with Fusarium graminearum [9], 0%; in the experiment with Mycosphaerella arachidis [11] it was 11%; in the experiment with Alternaria solani [13], 32%; in the experiment with Fusarium oxysporum [15], 14%.
For the molecule `O=[N+]([O-])c1cc(F)c(Cl)cc1-c1ccsc1[N+](=O)[O-]`, the inhibition of growth at 50 µg/mL in [1] was found to be 42%; with Fusarium oxysporum [5], 39%; in the experiment on Fusarium graminearum [10] it was 20%; with Alternaria solani [12] it was 61%; in the experiment with Mycosphaerella arachidis [14] it was 18%. The inhibition of growth at 10 µg/mL in experiment [2] is 12%; in the experiment with Fusarium oxysporum [3], 14%; in the experiment on Alternaria solani [4], 48%; in the experiment with Fusarium graminearum [7], 0%; in the experiment with Mycosphaerella arachidis [8], 0%. The inhibition of growth at 20 µg/mL was 36% in experiment [6]; 4% with Fusarium graminearum [9]; 5% in the experiment on Mycosphaerella arachidis [11]; 54% in the experiment on Alternaria solani [13]; 28% in the experiment with Fusarium oxysporum [15].
Turning to `O=[N+]([O-])c1sccc1-c1c(Cl)cc(Cl)c(Cl)c1[N+](=O)[O-]`, the inhibition of growth at 50 µg/mL in [1] is 40%; in the experiment on Fusarium oxysporum [5], 22%; with Fusarium graminearum [10], 0%; in the experiment on Alternaria solani [12], 34%; in the experiment on Mycosphaerella arachidis [14], 40%. The inhibition of growth at 10 µg/mL was found to be 0% in experiment [2]; 0% in the experiment with Fusarium oxysporum [3]; 0% in the experiment with Alternaria solani [4]; 0% with Fusarium graminearum [7]; 5% in the experiment on Mycosphaerella arachidis [8]. For the same molecule, the inhibition of growth at 20 µg/mL came to 13% in experiment [6]; 0% in the experiment with Fusarium graminearum [9]; 25% with Mycosphaerella arachidis [11]; 26% with Alternaria solani [13]; 0% with Fusarium oxysporum [15].
